An excerpt weighted towards active compounds, which were near 1.5% of everything screened.
CCR6 antag – blocks CCL20-driven beta-arrestin recruitment at human CCR6; CHO-K1 CCR6 PathHunter beta-arrestin, luminescence, CCL20-stimulated; inhibition, % at 20 µM; 340,000 compounds, 0.49% hits; AID 493098;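 active = compounds whose inhibition of the agonist-driven luminescence signal at 20 µM reaches about 50%, limit read from the data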;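 also: cells stimulated with CCL20 at 14 nM final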
CXCR6 block – blocks human CXCR6 beta-arrestin recruitment | O00574 | CHO-K1 PathHunter CXCR6 beta-arrestin, luminescence | inhibition, % at 20 µM | 360,000 compounds, 0.36% hits; in the data active = inhibition above about 34%, passing the limit was not always enough;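 also: antagonist mode with CXCL16 agonist at 10 nM final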
APJ antag – APJ receptor antagonism | P35414 | CHO-K1 APJ beta-arrestin complementation, luminescence | inhibition, % at 20 µM | 330,000 compounds, 0.32% hits | AID 2521;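 active = inhibition above about 40% at 20 µM, limit read from the data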;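 also: cells challenged with 10 nM apelin-13 agonist together with compound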
Target sequence (P35414 whole entry, looked up): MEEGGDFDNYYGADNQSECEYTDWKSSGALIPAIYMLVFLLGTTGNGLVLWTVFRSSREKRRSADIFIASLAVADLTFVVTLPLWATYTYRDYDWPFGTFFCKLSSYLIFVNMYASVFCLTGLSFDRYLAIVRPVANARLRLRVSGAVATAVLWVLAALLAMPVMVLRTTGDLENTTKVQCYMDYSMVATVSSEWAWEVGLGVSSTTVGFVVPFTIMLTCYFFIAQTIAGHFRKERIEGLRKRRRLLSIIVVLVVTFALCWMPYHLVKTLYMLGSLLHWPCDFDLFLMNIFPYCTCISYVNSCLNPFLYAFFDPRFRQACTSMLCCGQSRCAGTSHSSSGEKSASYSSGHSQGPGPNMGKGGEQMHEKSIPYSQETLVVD
EBI2 block – antagonists of human EBI2 receptor; AID 651636; EBI2 beta-arrestin recruitment, luminescence, 7a,25-OHC stimulated; inhibition, % at 5 µM; P32249; 360,000 compounds, 0.81% hits; in the data active = inhibition above about 38%;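 also: enzyme fragment complementation signal reports receptor beta-arrestin coupling in cells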
APJ agonist – agonists of human APJ apelin receptor; P35414; CHO-K1 APJ PathHunter beta-arrestin, luminescence; 0% DMSO wells, 100% apelin; activation, % at 20 µM; 330,000 compounds, 0.11% hits; AID 2520;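 active = activation more than six SD over the plate average, tested at 20 µM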
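Assay system: CHO-K1 cells stably expressing ProLink-tagged human APJ and arrestin–beta-gal acceptor. Compound dosing: 20 µM single point, 1% DMSO. Times: 16-18 h seeding, 90 min dark compound exposure, 60 min detection. Detection: beta-gal luminescence. Evaluation: APJ–arrestin association signal. Controls: negative DMSO alone, positive Apelin-13 at 10 nM.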
EBI2 conf – EBI2 (human) antagonism, single concentration confirmation; shares compounds with EBI2 block; EBI2 beta-arrestin luminescence, 7a,25-OHC antagonism; inhibition, % at 5 µM; 2,400 compounds, 29% hits;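 active = inhibition of at least 50%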
EBI2 ag – EBI2 agonism counter-screen; 2,400 tested, under 10 active; shares compounds with EBI2 block; activation, % at 5 µM; EBI2-expressing cells, agonist mode, luminescence, 60 min; 0% vehicle, 100% 7α,25-dihydroxycholesterol control;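 active = activation of at least 50%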
bGal cs – beta-galactosidase inhibition counter-screen. 2,400 compounds, 1% hits. purified beta-galactosidase, luminescent Galacton Star, 15 min. inhibition, % at 5 µM. shares compounds with EBI2 block;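 active = replicate-average signal at least 3 plate SD below neutral wells, shown as high inhibition, flagging enzyme-inhibiting false positives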;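 also: higher means stronger loss of beta-gal luminescence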
Of the large screens only hits and unclear results are named; the others gave an inactive call (follow-up assays come after a bar, where shown).

COc1ccc(N(CC(=O)NCCSCc2cccc(Cl)c2)S(C)(=O)=O)cc1Cl	none
COc1ccc(CCNc2ccc(C)cc2)cc1	EBI2 block 54 | EBI2 conf inactive | EBI2 ag inactive | bGal cs inactive
O=C(/C=C1\C(=O)Nc2ccccc21)/C=C1\C(=O)Nc2ccccc21	EBI2 block 40.8 (no result: APJ antag, APJ agonist) | EBI2 conf inactive | EBI2 ag inactive | bGal cs inactive
N#CC1=C(N)Oc2cc(O)c(Cl)cc2C1c1ccccc1F (stereo not given)	none
O=C(CSc1ccc(Br)cc1)Nc1ccccc1N1CCOCC1	EBI2 block 43 | EBI2 conf inactive | EBI2 ag inactive | bGal cs inactive
Cn1cc([N+](=O)[O-])c(C(=O)NC2CCCCCC2)n1	none
CCOC(=O)C1CCN(C2=NC(=O)/C(=C/c3ccc(Cl)cc3)S2)CC1	EBI2 block 87 | EBI2 conf 66 | EBI2 ag inactive | bGal cs inactive
O=S(=O)(Cc1cc(Sc2ccc(Cl)cc2)nc(-c2ccccc2)n1)c1ccccc1	none
COc1ccc(-c2cc3nc(-c4ccccc4)cc(N4CCN(C(C)=O)CC4)n3n2)cc1	EBI2 block 45.6 (no result: CCR6 antag, APJ antag, APJ agonist) | EBI2 conf inactive | EBI2 ag inactive | bGal cs inactive
O=C(c1ccc(Cl)cc1)N1CCC(O)(CSc2ccc(Cl)cc2Cl)CC1	EBI2 block 66 | EBI2 conf 56 | EBI2 ag inactive | bGal cs inactive
Cc1cccc(NC(=O)c2ccc(OC3CSC3)cc2)c1	EBI2 block 55 | EBI2 conf inactive | EBI2 ag inactive | bGal cs inactive
O=C(c1ccc(F)c(S(=O)(=O)N2CCOCC2)c1)N1CCN(c2ccc(F)cc2)CC1	none
COc1ccc(C(=O)Nc2c(N)nc(SCC(=O)c3ccccc3)[nH]c2=O)cc1	none
CS(=O)(=O)N1CCN(C(=O)COc2ccc3ccccc3c2)CC1	EBI2 block 78.6 | EBI2 conf inactive | EBI2 ag inactive | bGal cs inactive
CC(=O)Nc1ccc(NC(=O)COC(=O)c2ccccn2)cc1	none
O=C(NCc1ccc(Cl)cc1)C1CCN(S(=O)(=O)c2cccnc2)CC1	EBI2 block 50 | EBI2 conf inactive | EBI2 ag inactive | bGal cs inactive
COc1ccc(C(=O)N(Cc2ccco2)Cc2cccs2)c(O)c1	none
Cc1ccc(C(=O)OCC(=O)Nc2ccc(C(N)=O)cc2)s1	none
C=CCn1c(C)c(C(C)=O)c(N2CCN(C(c3ccccc3)c3ccccc3)CC2)nc1=S	EBI2 block 53.9 | EBI2 conf inactive | EBI2 ag inactive | bGal cs inactive
COc1ccc(C(=O)NC23CC4CC(CC(C4)C2)C3)cc1	none
OC(COc1ccc(Br)cc1)CN1CCN(c2ccccc2)CC1 (stereo not given)	EBI2 block 48 | EBI2 conf inactive | EBI2 ag inactive | bGal cs inactive
Brc1ccc2ncc3ccccc3c2c1	none (no result: APJ antag, APJ agonist)
Cc1ccc(OCC(=O)N2CCN(C(=O)Cc3ccccc3)CC2)cc1	EBI2 block 58 | EBI2 conf inactive | EBI2 ag inactive | bGal cs inactive
Cc1cccc(OCC(=O)N/N=C/c2cn[nH]c2-c2ccc(Cl)c(Cl)c2)c1	EBI2 block 38.9 | EBI2 conf inactive | EBI2 ag inactive | bGal cs inactive
Cc1ccc(Nc2ccc(NCc3ccccc3)nn2)cc1C	EBI2 block 65 | EBI2 conf inactive | EBI2 ag inactive | bGal cs inactive
Cn1cccc1Cc1nnc(SCC(=O)N2CCc3ccccc32)n1CCc1ccccc1	EBI2 block 68 | EBI2 conf inactive | EBI2 ag inactive | bGal cs inactive
COc1ccc(C)cc1NC(=O)C1CCN(C(=O)Cc2ccccc2)CC1	none
O=C(c1ccccc1)N1CCN(CC(O)COc2ccc(Br)cc2)CC1 (stereo not given)	EBI2 block 71 | EBI2 conf inactive | EBI2 ag inactive | bGal cs inactive
O=C(COc1ccccc1)N1CCN(S(=O)(=O)c2ccc(Br)cc2)CC1	EBI2 block 64.2 | EBI2 conf inactive | EBI2 ag inactive | bGal cs inactive
O=C(COC(=O)/C=C/c1ccccc1)NC(=O)NCc1ccccc1	none
Cc1cccc(C)c1-n1nnnc1C(C1CC1)N1CCN(C/C=C/c2ccccc2)CC1 (stereo not given)	EBI2 block 44.2 (no result: CCR6 antag, APJ antag, APJ agonist) | EBI2 conf inactive | EBI2 ag inactive | bGal cs inactive
Cc1ccc(C)c(S(=O)(=O)N2CCN(C(=O)CCCc3c[nH]c4ccccc34)CC2)c1	EBI2 block 60 | EBI2 conf inactive | EBI2 ag inactive | bGal cs inactive
O=C(O)CCCCCNC(=O)CSc1nnc(-c2ccco2)n1-c1ccccc1	none
Cc1ccc(C(=O)N2CCN(Cc3nc4sc5c(c4c(=O)[nH]3)CCCC5)CC2)cc1	EBI2 block 44 | EBI2 conf inactive | EBI2 ag inactive | bGal cs inactive
CC(C)(C)c1ccc(S(=O)(=O)NC(=O)C2(C)CCN2C(=O)c2cccc3ccccc23)cc1 (stereo not given)	none (no result: CCR6 antag, APJ antag, APJ agonist)
OC(COCc1ccccc1)CN1CCN(Cc2ccc3c(c2)OCO3)CC1 (stereo not given)	none
Cc1cc(C)c(S(=O)(=O)N(C2=NCCS2)S(=O)(=O)c2c(C)cc(C)cc2C)c(C)c1	EBI2 block 56 | EBI2 conf inactive | EBI2 ag inactive | bGal cs inactive
Cc1ccc(S(=O)(=O)N2CCN(C(=O)COC(=O)COc3ccccc3)CC2)cc1	none
COC(=O)C[C@H]1C=C[C@H](NC(=O)Nc2ccccc2F)[C@@H](CO)O1	none (no result: CCR6 antag, CXCR6 block, APJ antag, APJ agonist)
Cc1cc(C)c(S(=O)(=O)/N=C2\C=C(NS(=O)(=O)c3ccccc3)C(=O)c3ccccc32)c(C)c1	none
O=C(c1cc2ccccc2o1)N1CCN(Cc2nc3ccccc3s2)CC1	EBI2 block 68 (no result: CCR6 antag, APJ antag, APJ agonist) | EBI2 conf 55 | EBI2 ag inactive | bGal cs inactive
CN(C)CCN(C(=O)C1CCN(S(=O)(=O)c2cccs2)CC1)c1nc2ccccc2s1	none
C#CCOc1ccc(/C=C2\SC(=S)N(Cc3cccnc3)C2=O)cc1	none
COc1ccc(N(CC(=O)NCCSCc2ccc(Cl)cc2)S(C)(=O)=O)cc1Cl	EBI2 block 46 | EBI2 conf inactive | EBI2 ag inactive | bGal cs inactive
COc1cc(/C=N/N2CCN(c3ccccc3OC)CC2)ccc1OC(C)=O	none

Screening data as filed in PubChem.
